# From ChEMBL document CHEMBL2311500, “Identification and characterization of small molecules as potent and specific EPAC2 antagonists” (J Med Chem, 2013)
# Active and inactive are the calls of the source. No cut-off for these calls is given here.
# Assays:
# [1] = biological target: T1, Rap guanine nucleotide exchange factor 4 (Homo sapiens, UniProt Q8WZA2); assay: Antagonist activity at recombinant EPAC2 (unknown origin) assessed 8-NBD-cAMP substrate fluorescence intensity by substrate competing assay
# Target sequence in this assay (Q8WZA2 whole entry): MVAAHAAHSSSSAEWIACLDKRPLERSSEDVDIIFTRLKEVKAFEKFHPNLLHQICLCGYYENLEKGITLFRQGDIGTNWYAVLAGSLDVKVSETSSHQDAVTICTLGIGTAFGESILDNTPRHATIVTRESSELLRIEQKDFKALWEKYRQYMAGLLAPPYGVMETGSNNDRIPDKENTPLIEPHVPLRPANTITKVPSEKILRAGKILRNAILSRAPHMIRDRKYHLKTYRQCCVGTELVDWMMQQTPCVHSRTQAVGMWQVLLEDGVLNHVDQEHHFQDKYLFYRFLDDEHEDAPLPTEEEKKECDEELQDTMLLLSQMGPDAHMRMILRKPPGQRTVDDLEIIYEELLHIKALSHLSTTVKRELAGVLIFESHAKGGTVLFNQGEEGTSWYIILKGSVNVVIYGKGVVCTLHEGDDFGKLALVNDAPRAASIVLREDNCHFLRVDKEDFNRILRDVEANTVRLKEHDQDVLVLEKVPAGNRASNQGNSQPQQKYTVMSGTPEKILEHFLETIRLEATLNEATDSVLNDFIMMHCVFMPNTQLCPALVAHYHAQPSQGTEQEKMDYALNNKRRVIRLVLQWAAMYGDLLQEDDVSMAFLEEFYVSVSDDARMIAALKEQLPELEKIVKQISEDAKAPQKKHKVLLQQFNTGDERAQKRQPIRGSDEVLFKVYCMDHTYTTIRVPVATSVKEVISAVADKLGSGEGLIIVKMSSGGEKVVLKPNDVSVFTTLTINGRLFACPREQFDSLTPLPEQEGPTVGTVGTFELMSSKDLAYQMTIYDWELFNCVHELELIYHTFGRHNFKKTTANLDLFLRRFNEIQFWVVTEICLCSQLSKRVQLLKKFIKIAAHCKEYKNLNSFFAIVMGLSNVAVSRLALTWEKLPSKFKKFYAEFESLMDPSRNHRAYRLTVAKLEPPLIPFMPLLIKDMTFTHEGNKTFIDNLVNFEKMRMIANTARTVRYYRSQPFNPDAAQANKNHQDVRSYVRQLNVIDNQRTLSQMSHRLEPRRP
# Homo sapiens [2] = species on record: Homo sapiens; assay: Inhibition of PKA2 (unknown origin) assessed as inhibition of cAMP-induced activation at 25 uM by spectrophotometric analysis
# Method in brief: (§1)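 Coupled pyruvate kinase/lactate dehydrogenase assay following NADH oxidation at 340 nm, at room temperature. The reaction was started with Kemptide (0.26 mM final). H89 (25 µM) served as the inhibition control.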
# Homo sapiens [3] = species on record: Homo sapiens; assay: Inhibition of PKA1 (unknown origin) assessed as inhibition of cAMP-induced activation at 25 uM by spectrophotometric analysis; method in brief: as §1
# [4] = biological target: T2, Rap guanine nucleotide exchange factor 3 (Homo sapiens) (UniProt O95398); assay: Inhibition of recombinant EPAC1 (unknown origin) assessed as inhibition of cAMP-mediated RAP1-GDP exchange activity at 25 uM by spectrofluorometric analysis
# T2 sequence (whole entry): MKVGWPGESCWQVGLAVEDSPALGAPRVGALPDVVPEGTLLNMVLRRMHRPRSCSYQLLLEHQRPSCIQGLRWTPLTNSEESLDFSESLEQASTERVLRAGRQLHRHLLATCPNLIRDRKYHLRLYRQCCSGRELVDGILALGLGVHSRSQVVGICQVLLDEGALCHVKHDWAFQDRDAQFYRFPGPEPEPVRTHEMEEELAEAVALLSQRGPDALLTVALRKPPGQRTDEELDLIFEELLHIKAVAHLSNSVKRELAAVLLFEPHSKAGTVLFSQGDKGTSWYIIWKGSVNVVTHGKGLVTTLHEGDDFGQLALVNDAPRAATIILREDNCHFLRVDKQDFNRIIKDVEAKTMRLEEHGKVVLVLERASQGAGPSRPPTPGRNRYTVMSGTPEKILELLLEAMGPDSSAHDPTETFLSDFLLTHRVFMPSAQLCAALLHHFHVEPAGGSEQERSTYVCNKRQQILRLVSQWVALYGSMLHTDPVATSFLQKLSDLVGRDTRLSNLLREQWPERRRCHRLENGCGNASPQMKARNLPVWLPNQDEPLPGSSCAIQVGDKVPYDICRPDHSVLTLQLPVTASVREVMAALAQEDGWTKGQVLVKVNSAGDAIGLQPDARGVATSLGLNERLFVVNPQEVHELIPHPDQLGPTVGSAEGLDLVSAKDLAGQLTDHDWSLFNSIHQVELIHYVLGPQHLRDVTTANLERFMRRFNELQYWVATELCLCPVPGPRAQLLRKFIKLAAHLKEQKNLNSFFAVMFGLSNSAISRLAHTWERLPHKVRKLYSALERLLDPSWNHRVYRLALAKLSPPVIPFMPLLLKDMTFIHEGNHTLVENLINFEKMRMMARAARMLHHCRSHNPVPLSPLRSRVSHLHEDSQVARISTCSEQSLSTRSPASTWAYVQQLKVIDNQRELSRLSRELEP
# Method in brief: (§2)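 Purified recombinant full-length EPAC1 or EPAC2 with 0.2 µM Mant-GDP-loaded Rap1B(1-167) in 50 mM Tris pH 7.5, 50 mM NaCl, 5 mM MgCl2, 1 mM DTT and 20 µM unlabeled GDP. […] Fluorescence decay (ex 366/em 450 nm) was recorded every 60 s over 6000 s.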
# [5] = biological target: T1, Rap guanine nucleotide exchange factor 4; assay: Inhibition of recombinant EPAC2 (unknown origin) assessed as inhibition of cAMP-mediated guanine nucleotide exchange factor activity at 25 uM by spectrofluorometric analysis; method in brief: as §2
# Target sequence in this assay (Q8WZA2 whole entry, looked up): as the sequence (Q8WZA2 whole entry) above
# [6] = biological target: T2, Rap guanine nucleotide exchange factor 3 (Homo sapiens); assay: Inhibition FL-tagged full length human EPAC1 expressed in HEK293 cells assessed as inhibition of 007-AM-induced activation at 10 uM by FRET assay; assay type: cell-based
# HEK293 = assay: Inhibition of N-terminal CFP/C-terminal YFP tagged PKA (unknown origin) expressed in HEK293 cells assessed as inhibition of 8-Br-cAMP-AM-induced activation at 10 uM by FRET assay; assay type: cell-based; conditions: Homo sapiens
# [7] = biological target: T1, Rap guanine nucleotide exchange factor 4; conditions: HEK293, 10 uM
# Target sequence in this assay (Q8WZA2 whole entry, looked up): as the sequence (Q8WZA2 whole entry) above
Structure (SMILES),IC50 [1],further results
COC(=O)c1ccc2c(ccn2S(=O)(=O)c2c(C)cc(C)cc2C)c1,> 300 µM,
Cc1cc(C)c(S(=O)(=O)n2ccc3cccnc32)c(C)c1,2.4 µM,
CCCCCc1ccc(S(=O)(=O)c2c(C)cc(C)cc2C)cc1,> 300 µM,
CCc1cccn1S(=O)(=O)c1cc(C)cc(C)c1,4.7 µM,
Cc1cc(C)c(Nc2cc(Cl)cc(Cl)c2)c(C)c1,0.9 µM,
Cc1ccc(S(=O)(=O)c2c(C)cc(C)cc2C)cc1,,inhibition (Homo sapiens [2]): inactive; inhibition (Homo sapiens [3]): inactive; inhibition [4]: inactive; inhibition [5]: Active
Cc1cc(C)c(S(=O)(=O)c2ccc(-c3ccc(F)nc3)cc2)c(C)c1,> 300 µM,
CCc1cccn1S(=O)(=O)c1ccc(OC)cc1,8 µM,
Cc1cc(C)c(S(=O)(=O)c2ccc(OC3CCN(C(=O)OC(C)(C)C)CC3)cc2)c(C)c1,> 300 µM,
Nc1ccc(Nc2ccc(N)cc2S(=O)(=O)O)cc1,18 µM,
Cc1cc(C)c(S(=O)(=O)n2ccc3ncccc32)c(C)c1,3.8 µM,
Cc1cc(C)c(S(=O)(=O)c2ccc(OC3CCCCC3)cc2)c(C)c1,> 300 µM,
Cc1cc(C)c(S(=O)(=O)n2ccc3ccccc32)c(C)c1,1.2 µM,
Cc1cc(C)c(S(=O)(=O)c2ccc(I)cc2)c(C)c1,4 µM,
Cc1cc(C)c(S(=O)(=O)c2cc(C)c(C)cc2C)c(C)c1,0.7 µM,
Cc1cc(C)c(S(=O)(=O)n2ccc3ccncc32)c(C)c1,12.6 µM,

Structure (SMILES),IC50 [1],further results
Cc1ccc(Nc2c(C)cc(C)cc2C)cc1,3.8 µM,
Cc1cc(C)c(S(=O)(=O)n2cc(C)cc2C)c(C)c1,,inhibition [6]: inactive; inhibition (HEK293): inactive; inhibition (Homo sapiens [2]): inactive; inhibition (Homo sapiens [3]): inactive; inhibition [4]: inactive; inhibition [5]: Active; inhibition [7]: Active
Cc1cc(C)c(Nc2cc(Cl)ccc2Cl)c(C)c1,0.4 µM,inhibition (Homo sapiens [2]): inactive; inhibition (Homo sapiens [3]): inactive; inhibition [4]: inactive; inhibition [5]: Active
CCc1cccn1S(=O)(=O)c1ccc(C)cc1,4 µM,
Cc1cc(C)c(S(=O)(=O)c2ccc(OCCN)cc2)c(C)c1,> 300 µM,
Cc1cc(C)c(S(=O)(=O)n2ccc3cnccc32)c(C)c1,8.9 µM,
Cc1cc(C)c(S(=O)(=O)c2ccc(O)cc2)c(C)c1,13.5 µM,
COc1ccc(S(=O)(=O)c2c(C)cc(C)cc2C)cc1,1.9 µM,
Cc1cc(C)c(S(=O)(=O)c2ccc(OC3CCNCC3)cc2)c(C)c1,> 300 µM,
Cc1cc(C)c(Nc2nc(C)c(C)s2)c(C)c1,> 300 µM,
Cc1cc(C)c(S(=O)(=O)c2ccc(C3CCCCC3)cc2)c(C)c1,> 300 µM,
O=S(=O)(NCCNC/C=C/c1ccc(Br)cc1)c1cccc2cnccc12,,inhibition (Homo sapiens [2]): Active; inhibition (Homo sapiens [3]): Active
Cc1cc(C)c(S(=O)(=O)n2ccc3cc(C(=O)O)ccc32)c(C)c1,10.8 µM,
CCc1cccn1S(=O)(=O)c1ccc(C)cc1C,1.3 µM,
CCc1cccn1S(=O)(=O)c1ccccc1C,5.3 µM,
CCc1cccn1S(=O)(=O)c1ccc(C(F)(F)F)cc1,> 300 µM,
